In publication PMC6057249 (The Indian Journal of Medical Research, 2018):
Values after ≈ are worked out from the molar mass of the structure shown. Values joined by “and” are separate entries in the source; they are usually repeats but may differ in a detail not shown here. Equal values may be shown once. Read-outs that look alike come from different tables or passages of the source. Bridge positions count the residues as written; N and C are the ends. Square brackets hold non-standard residues; d marks the D form. Peptide text beside a SMILES is read from it. * marks the point of attachment. X1 = CC[C@H](C)CCCCC(=O)*; Dab = NCC[C@H](N)C(=O)O

How the values were obtained:
[1] = format: in vivo, human; settings: for AUC after 5th dose: individual patients, steady state, plasma, AUC0-8; for average steady-state concentration (Css, avg) of formed colistin, median: six patients receiving 2 MU q8h, no loading dose
Outline: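 CMS was given by 1-h i.v. infusion every 8 h. Heparinized venous blood was drawn pre-dose, at end of infusion, then 30 min and 1.5, 2, 4, 6, 8 h after dose 1 and dose 5 (steady state). Plasma (200 μl) was stored at −80°C. CMS was acid-hydrolysed (5% formic acid, 30 min), and colistin A+B were quantified by UHPLC-MS/SRM against a reserpine internal standard. Values are total colistin, with outliers omitted.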

Acinetobacter baumannii = assay: MIC for colistin by E-test; format: cell-based; settings: isolate of the individual patient
Outline: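 Organisms came from positive cultures of ICU patients with MDR Gram-negative bloodstream infection and were identified and susceptibility-tested. Colistin MIC for each patient's isolate was determined by E-test per the manufacturer's instructions.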

[2] = test system: MDR Gram-negative infections; assay: Bacteriological profile and clinical outcome of patients on colistin monotherapy; format: in vivo, human; settings: 1-2 MU i.v. every 8 h
Outline: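 ICU patients >12 yr with normal renal function and bloodstream infection by an MDR Gram-negative organism susceptible only to colistin. They received colistin monotherapy as CMS by 1-h i.v. infusion every 8 h, without a loading dose, for […]. Follow-up cultures were taken. Exclusions were expected survival <72 h, pregnancy, burns >20% of body surface, and cystic fibrosis.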

[3] = cited from earlier work
[4] = stored plasma samples; to be estimated within four months; ref [17]; cited from earlier work

For `CC[C@H](C)CCCCC(=O)N[C@@H](CCN)C(=O)N[C@H](C(=O)N[C@@H](CCN)C(=O)N[C@H]1CCNC(=O)[C@H]([C@@H](C)O)NC(=O)[C@H](CCN)NC(=O)[C@H](CCN)NC(=O)[C@H](CC(C)C)NC(=O)[C@@H](CC(C)C)NC(=O)[C@H](CCN)NC1=O)[C@@H](C)O` [colistin] (X1-[Dab]T[Dab][Dab][Dab][dL]L[Dab][Dab]T; lactam 4-C), the “terminal half-life, range” value ([1]; 2 MU i.v. every 8 h, after 1st dose) was 4.7 to 9.84 h, the “terminal half-life, range” value ([1]; 2 MU i.v. every 8 h, after 5th dose) was 2.72 to 8.5 h and the “AUC after 5th dose” value ([1]; 1 MU i.v. every 8 h) was 5.4 mg·h/L and 8.5 mg·h/L and 3.5 mg·h/L. The “AUC after 5th dose” value ([1]; 2 MU i.v. every 8 h) was 15.8 mg·h/L and 6.0 mg·h/L and 4.4 mg·h/L, the “Vd for a majority of patients” value ([1]; patients of this study) was “more than 1.0 l/kg” and the “average steady-state concentration (Css, avg) of formed colistin, median” value ([1]; after 1st dose) was 570 ng/mL. The “average steady-state concentration (Css, avg) of formed colistin, median” value ([1]; after 5th dose) was 720 ng/mL, the MIC (Acinetobacter baumannii) was 0.125 µg/mL (≈ 0.107 µM) and the follow up cultures ([2]; all nine patients) was “sterile”. For the same molecule, the “patients who did not survive” value ([2]; nine patients) was 30 per cent, the “apparent terminal t1/2” value ([3]; 2 MU dosage regimen, ref Imberti et al [10]) was 5.9 ± 2.6 h and the t1/2 ([3]; after 2.8 MU dosage, ref Markou et al [11]) was 7.4 ± 1.7 h. For the same molecule, the Vd ([3]; cystic fibrosis patients, single dose, ref [17]) was 0.09 (0.02) l/kg, the Vd ([3]; cystic fibrosis patients, steady state, ref [17]) was 0.09 (0.03) l/kg and the Vd ([3]; other Indian study, after both the single dose and at steady state, ref [7]) was 0.3 (0.2-0.5) l/kg. For the same molecule, the Vd ([3]; other studies, ref [10]) was 1.5 ± 1.1 L/kg.

For colistin methanesulphonate [CMS], the “stability in stored samples (conversion of CMS to colistin)” value [4] is listed as “unstable”.
